Experiments:
P2Y purinoceptor 1 [1] = biological target: T1, P2Y purinoceptor 1 (Homo sapiens, UniProt P47900); assay: Antagonistic activity against P2Y purinoceptor 1; type: functional
Outline: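 Human P2Y1 stably expressed in 1321N1 astrocytoma cells, labeled 18–24 h at 37 °C with 1.0 µCi [3H]myo-inositol in inositol-free DMEM. Inositol phosphate accumulation was stimulated by 30 nM 2MeSADP over 10 min at 37 °C with 10 mM LiCl. Total [3H]inositol phosphates were measured by anion exchange. IC50 came from a four-parameter logistic fit; ≥3 experiments, duplicate or triplicate.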

P2Y purinoceptor 1 [2] = biological target: T1, P2Y purinoceptor 1; assay: Inhibition of [3H]5 binding to P2Y purinoceptor 1 expressed in Sf9 cells
Outline: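 Membranes were from Sf9 cells expressing human P2Y1 via recombinant baculovirus. They were incubated 30 min at 4 °C with [3H]5 (~20 nM or 10 nM as stated) across a wide analogue concentration range. Samples were filtered over glass-fiber with ice-cold 10 mM Tris pH 7.5/145 mM NaCl and counted by scintillation. Assays were triplicate, three experiments. Ki = IC50/(1+[L]/Kd), Kd 8 nM.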

T1 sequence (P47900 whole entry): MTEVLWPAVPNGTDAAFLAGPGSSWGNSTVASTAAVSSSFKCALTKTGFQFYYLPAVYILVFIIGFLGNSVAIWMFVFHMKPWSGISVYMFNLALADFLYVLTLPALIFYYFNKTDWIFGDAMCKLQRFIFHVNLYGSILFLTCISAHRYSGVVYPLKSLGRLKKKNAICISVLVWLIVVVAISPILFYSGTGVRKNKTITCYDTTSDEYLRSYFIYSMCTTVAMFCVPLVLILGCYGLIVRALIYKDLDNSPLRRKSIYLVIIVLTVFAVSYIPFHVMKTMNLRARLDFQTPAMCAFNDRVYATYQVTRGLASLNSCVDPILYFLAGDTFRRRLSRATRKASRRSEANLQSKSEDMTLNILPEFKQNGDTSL

SMILES	IC50 (P2Y purinoceptor 1 [1])	Ki (P2Y purinoceptor 1 [2])
CCCC/C=C\c1nc(NC)c2ncn([C@H]3C[C@H](OP(=O)(O)O)[C@]4(COP(=O)(O)O)C[C@H]34)c2n1	2400 nM	430 nM
CSc1nc(N)c2ncn([C@H]3C[C@H](OP(=O)(O)O)[C@]4(COP(=O)(O)O)C[C@H]34)c2n1	367 nM	863 nM
CNc1ncnc2c1ncn2[C@H]1C[C@H](OP(=O)(O)O)[C@]2(COP(=O)(O)O)C[C@H]12	157 nM	17.6 nM
CNc1nc(SC)nc2c1ncn2[C@H]1C[C@H](OP(=O)(O)O)[C@]2(COP(=O)(O)O)C[C@H]12	221 nM	91 nM
CCCC/C=C/c1nc(NC)c2ncn([C@H]3C[C@H](OP(=O)(O)O)[C@]4(COP(=O)(O)O)C[C@H]34)c2n1	1870 nM	330 nM
CCCCCCc1nc(NC)c2ncn([C@H]3C[C@H](OP(=O)(O)O)[C@]4(COP(=O)(O)O)C[C@H]34)c2n1	452 nM	80 nM
Nc1nc(I)nc2c1ncn2C1CC(OP(=O)(O)O)[C@]2(COP(=O)(O)O)C[C@H]12 (stereo partly specified)	87 nM	12.6 nM
CNc1nc([Se]C)nc2c1ncn2C1CC(OP(=O)(O)O)[C@]2(COP(=O)(O)O)C[C@H]12 (stereo partly specified)	377 nM	35 nM

Now from value to molecule:

IC50 (P2Y purinoceptor 1 [1])	Ki (P2Y purinoceptor 1 [2])	SMILES
37 nM	5.1 nM	CNc1nc(Br)nc2c1ncn2C1CC(OP(=O)(O)O)[C@]2(COP(=O)(O)O)C[C@H]12 (stereo partly specified)
52 nM	2.5 nM	CNc1nc(Cl)nc2c1ncn2[C@H]1C[C@H](OP(=O)(O)O)[C@]2(COP(=O)(O)O)C[C@H]12
49 nM	3.6 nM	CNc1nc(C)nc2c1ncn2[C@H]1C[C@H](OP(=O)(O)O)[C@]2(COP(=O)(O)O)C[C@H]12
356 nM	45 nM	CNc1nc(F)nc2c1ncn2[C@H]1C[C@H](OP(=O)(O)O)[C@]2(COP(=O)(O)O)C[C@H]12
8.4 nM	0.78 nM	CNc1nc(I)nc2c1ncn2[C@H]1C[C@H](OP(=O)(O)O)[C@]2(COP(=O)(O)O)C[C@H]12

Reference: ChEMBL document CHEMBL1145892, “2-Substitution of adenine nucleotide analogues containing a bicyclo[3.1.0]hexane ring system locked in a northern conformation: enhanced potency as P2Y1 receptor antagonists” (J Med Chem, 2003)
